Experimental data taken from ChEMBL document CHEMBL3860049, “Virtual Screening and X-ray Crystallography Identify Non-Substrate Analog Inhibitors of Flavin-Dependent Thymidylate Synthase” (J Med Chem, 2016).

Each compound was assayed on Mycobacterium tuberculosis (assay: Inhibition of Mycobacterium tuberculosis ThyX at 100 uM preincubated with enzyme followed by [5-3H]dUMP substrate addition measured after 30 mins in presence of 5,10-methylenetetrahydrofolate,NADPH and FAD by liquid scintillation counting).
In short: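 Recombinant Mtb ThyX (purified per an earlier protocol) tested at 100 µM per compound. Tritium release assay: formation of tritiated water from loss of 3H at the 5-carbon of the dUMP pyrimidine ring, with dUMP as competing substrate. Read-out is percent inhibition. 5-FdUMP served as reference compound.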
`O=c1[nH][nH]c(=O)c2nc3ccccc3nc12` showed an inhibition of 10%. Work on `O=c1[nH]c(=O)n([C@H]2C[C@H](O)[C@@H](COP(=O)(O)O)O2)cc1F` yielded an inhibition of 97.3%. With `CCCC(=O)C1C(=O)NC(=O)NC1=O` the inhibition was 11%. For `O=c1[nH]nc(-c2ccccc2)c2nc[nH]c12`, the inhibition was 15%. For `Cc1nnc(Cl)c2ncn(C)c12`, the inhibition was 14%. `O=c1[nH][nH]c(=O)c2nccnc12` showed an inhibition of 5.3%. `O=c1[nH]nc(Cl)c2nc[nH]c12` showed an inhibition of 29%. In the case of `CC[C@H](Sc1n[nH]c(=O)[nH]c1=O)C(=O)O`, the inhibition is reported as 5.7%. `CSc1n[nH]c(=O)c2[nH]cnc12` was tested, and the inhibition was 10%. `O=c1[nH][nH]c(=O)c2[nH]cnc12` showed an inhibition of 7.1%. With `COc1ccc2[nH]c3c(O)nncc3c2c1` the inhibition was 7%. `C[C@@H](Sc1n[nH]c(=O)[nH]c1=O)C(=O)O` was tested, and the inhibition was 6.1%.
